# From ChEMBL document CHEMBL3352255, “Tailor-made fluorescent trilobolide to study its biological relevance” (J Med Chem, 2014)
# The source made the active and inactive calls. No cut-off for these calls is given here.
# Legend:
# HT-29 [1] = test: Cytotoxicity against human HT-29 cells after 48 hrs by WST-1 assay; type: functional, cell-based; details: HT-29, 48 h
# How it was run: (§1)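 Dark cytotoxicity (no light exposure) by WST-1 tetrazolium-to-formazan conversion reflecting metabolic activity; compounds tested at concentrations up to 50 μM for 24, 48 or 72 h; IC50 taken as concentration giving 50% inhibition of cell viability.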
# C2C12 [2] = test: Cytotoxicity against mouse C2C12 cells after 72 hrs by WST-1 assay; type: functional, cell-based; details: C2C12, 72 h; how it was run: as §1
# [3] = Cytotoxicity against human PC3 cells after 24 hrs by WST-1 assay; type: functional, cell-based; details: PC-3, 24 h; how it was run: as §1
# [4] = Cytotoxicity against human PC3 cells after 72 hrs by WST-1 assay; type: functional, cell-based; details: PC-3, 72 h; how it was run: as §1
# [5] = Cytotoxicity against human MIAPaCa2 cells after 48 hrs by WST-1 assay; type: functional, cell-based; details: MIA PaCa-2, 48 h; how it was run: as §1
# [6] = Cytotoxicity against rat peritoneal cells assessed as reduction in cell viability at 10 uM after 24 hrs by WST-1 assay; type: cell-based
# [7] = Cellular uptake in Endoplasmic reticulum of human LNCAP cells at 1 uM after 1 hr by fluorescence microscopy; type: ADME, cell-based
# How it was run: (§2)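 Live-cell fluorescence microscopy of cells exposed to Bodipy-labelled conjugates at 1 μM for 1 h. ER was co-stained with ER-Tracker Blue-White DPX (100 nM, 20 min) to check colocalisation. A Bodipy dye-only stain served as control.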
# C2C12 [8] = test: Cytotoxicity against mouse C2C12 cells after 48 hrs by WST-1 assay; type: functional, cell-based; details: C2C12, 48 h; how it was run: as §1
# LNCaP [9] = test: Cytotoxicity against human LNCAP cells after 48 hrs by WST-1 assay; type: functional, cell-based; how it was run: as §1
# LNCaP [10] = test: Induction of LPS-induced NO production in human LNCAP cells at 40 uM after 24 hrs using DAR-2 probe by fluorescence assay; type: functional, cell-based
# How it was run: (§3)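 NO in living cells (PC-3, LNCaP, MCF-7, U-2 OS) was imaged by fluorescence microscopy with the NO-specific red-emitting probe DAR-2 after compound stimulation.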
# LNCaP [11] = test: Cytotoxicity against human LNCAP cells after 72 hrs by WST-1 assay; type: functional, cell-based; how it was run: as §1
# U2OS [12] = test: Cytotoxicity against human U2OS cells after 24 hrs by WST-1 assay; type: functional, cell-based; how it was run: as §1
# PC-3 = test: Induction of LPS-induced NO production in human PC3 cells at 40 uM after 24 hrs using DAR-2 probe by fluorescence assay; type: functional, cell-based; how it was run: as §3
# [13] = Cellular uptake in Endoplasmic reticulum of human PC3 cells at 1 uM after 1 hr by fluorescence microscopy; type: ADME, cell-based; details: pc-3, 1 h; how it was run: as §2
# [14] = Cytotoxicity against human MIAPaCa2 cells after 72 hrs by WST-1 assay; type: functional, cell-based; details: MIA PaCa-2, 72 h; how it was run: as §1
# C2C12 [15] = test: Cytotoxicity against mouse C2C12 cells after 24 hrs by WST-1 assay; type: functional, cell-based; details: C2C12, 24 h; how it was run: as §1
# MCF7 [16] = test: Cytotoxicity against human MCF7 cells after 24 hrs by WST-1 assay; type: functional, cell-based; details: MCF7, 24 h; how it was run: as §1
# [17] = Cytotoxicity against human MIAPaCa2 cells after 24 hrs by WST-1 assay; type: functional, cell-based; details: MIA PaCa-2, 24 h; how it was run: as §1
# U2OS [18] = test: Induction of LPS-induced NO production in human U2OS cells at 40 uM after 24 hrs using DAR-2 probe by fluorescence assay; type: functional, cell-based; how it was run: as §3
# MCF7 [19] = test: Cytotoxicity against human MCF7 cells after 72 hrs by WST-1 assay; type: functional, cell-based; details: MCF7, 72 h; how it was run: as §1
# [20] = Cellular uptake in Endoplasmic reticulum of human U2OS cells at 1 uM after 1 hr by fluorescence microscopy; type: ADME, cell-based; how it was run: as §2
# [21] = Cytotoxicity against human PC3 cells after 48 hrs by WST-1 assay; type: functional, cell-based; details: PC-3, 48 h; how it was run: as §1
# U2OS [22] = test: Cytotoxicity against human U2OS cells after 48 hrs by WST-1 assay; type: functional, cell-based; how it was run: as §1
# HT-29 [23] = test: Cytotoxicity against human HT-29 cells after 72 hrs by WST-1 assay; type: functional, cell-based; details: HT-29, 72 h; how it was run: as §1
# HT-29 [24] = test: Cytotoxicity against human HT-29 cells after 24 hrs by WST-1 assay; type: functional, cell-based; details: HT-29, 24 h; how it was run: as §1
# LNCaP [25] = test: Cytotoxicity against human LNCAP cells after 24 hrs by WST-1 assay; type: functional, cell-based; how it was run: as §1
# MCF7 [26] = test: Induction of LPS-induced NO production in human MCF7 cells at 40 uM after 24 hrs using DAR-2 probe by fluorescence assay; type: functional, cell-based; how it was run: as §3
# U2OS [27] = test: Cytotoxicity against human U2OS cells after 72 hrs by WST-1 assay; type: functional, cell-based; how it was run: as §1
# [28] = Cellular uptake in Endoplasmic reticulum of human HeLa cells at 1 uM after 1 hr by fluorescence microscopy; type: ADME, cell-based; how it was run: as §2
# MCF7 [29] = test: Cytotoxicity against human MCF7 cells after 48 hrs by WST-1 assay; type: functional, cell-based; details: MCF7, 48 h; how it was run: as §1
# [30] = Cytotoxicity against rat peritoneal cells assessed as reduction in cell viability at 40 uM after 24 hrs by WST-1 assay; type: cell-based
# [31] = Cytotoxicity against rat peritoneal cells assessed as reduction in cell viability at 40 uM after 24 hrs by WST-1 assay
# [32] = Cellular uptake in human PC3 cells at 5 uM after 24 hrs by fluorescence microscopy; type: ADME, cell-based; details: pc-3, 24 h
# How it was run: (§4)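 Live-cell fluorescence microscopy of Bodipy-labelled conjugates (green emission), 5 μM, uptake followed at 10, 20, 40 min and 1, 3, 5, 24 h. Cells stained with Bodipy dye alone served as control for dye-driven localization.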
# MCF7 [33] = test: Cellular uptake in human MCF7 cells at 5 uM after 24 hrs by fluorescence microscopy; type: ADME, cell-based; details: mcf7, 24 h
# [34] = Cellular uptake in human MIAPaCa2 cells at 5 uM after 24 hrs by fluorescence microscopy; type: ADME, cell-based; details: mia paca-2, 24 h; how it was run: as §4
# LNCaP [35] = test: Cellular uptake in human LNCAP cells at 5 uM after 24 hrs by fluorescence microscopy; type: ADME, cell-based; how it was run: as §4
# [36] = Cellular uptake in HEK293T cells at 5 uM after 24 hrs by fluorescence microscopy; type: ADME, cell-based; details: human, hek-293t; how it was run: as §4
# A549 = test: Cellular uptake in human A549 cells at 5 uM after 24 hrs by fluorescence microscopy; type: ADME, cell-based; details: a549, 24 h; how it was run: as §4
# Rattus norvegicus [37] = organism: Rattus norvegicus; test: Induction of LPS-induced NO production in rat peritoneal cells after 24 hrs using DAR-2 probe by fluorescence assay; type: functional, cell-based
# HeLa = test: Cellular uptake in human HeLa cells at 5 uM after 24 hrs by fluorescence microscopy; type: ADME, cell-based; how it was run: as §4
# U2OS [38] = test: Cellular uptake in human U2OS cells at 5 uM after 24 hrs by fluorescence microscopy; type: ADME, cell-based; how it was run: as §4
# C2C12 [39] = test: Cellular uptake in mouse C2C12 cells at 5 uM after 24 hrs by fluorescence microscopy; type: ADME, cell-based; details: c2c12, 24 h; how it was run: as §4
# Rattus norvegicus [40] = organism: Rattus norvegicus; test: Induction of TNFalpha production in rat peritoneal cells at 0.01 to 40 uM after 24 hrs by ELISA; type: functional, cell-based
Compound,IC50 (HT-29 [1]),IC50 (C2C12 [2]),IC50 [3],IC50 [4],IC50 [5],IC50 (C2C12 [8]),IC50 (LNCaP [9]),IC50 (LNCaP [11]),IC50 (U2OS [12]),IC50 [14],IC50 (C2C12 [15]),IC50 (MCF7 [16]),IC50 [17],IC50 (MCF7 [19]),IC50 [21],IC50 (U2OS [22]),IC50 (HT-29 [23]),IC50 (HT-29 [24]),IC50 (LNCaP [25]),IC50 (U2OS [27]),further results
C/C=C(/C)C(=O)O[C@@H]1C[C@H]2C(=C1C)[C@@H]1OC(=O)[C@@](C)(O)[C@@]1(O)[C@@H](OC(=O)[C@@H](C)CC)C[C@]2(C)OC(C)=O,9.8 µM,0.3 µM,9.6 µM,0.5 µM,6 µM,1 µM,0.5 µM,0.4 µM,12.5 µM,1.5 µM,4 µM,0.2 µM,17.4 µM,2.1 µM,1.3 µM,0.2 µM,9.5 µM,41.4 µM,3.4 µM,0.7 µM,Activity [6]: 65%; Drug uptake [7]: Active; Activity (LNCaP [10]): Active; Activity (PC-3): Active; Drug uptake [13]: Active; Activity (U2OS [18]): Active; Drug uptake [20]: Active; Activity (MCF7 [26]): Active; Drug uptake [28]: Active; IC50 (MCF7 [29]): 2.5 µM
C/C=C(/C)C(=O)O[C@@H]1C[C@H]2C(=C1C)[C@@H]1OC(=O)[C@@](C)(O)[C@@]1(O)[C@@H](OC(=O)Cn1cc(COc3ccc(C4=C5C=CC=[N+]5[B-](F)(F)n5cccc54)cc3)nn1)C[C@]2(C)OC(C)=O,> 50 µM,> 50 µM,2.2 µM,3.2 µM,> 50 µM,> 50 µM,3.5 µM,> 50 µM,> 50 µM,> 50 µM,> 50 µM,> 50 µM,> 50 µM,> 50 µM,2.9 µM,> 50 µM,> 50 µM,> 50 µM,> 50 µM,> 50 µM,Activity [30]: Non-toxic; Activity [31]: Non-toxic; Drug uptake [32]: Not Active; Drug uptake (MCF7 [33]): Not Active; Drug uptake [34]: Not Active; Drug uptake (LNCaP [35]): Not Active; Drug uptake [36]: Not Active; Drug uptake (A549): Not Active; Activity (Rattus norvegicus [37]): Dose-dependent effect; Drug uptake (HeLa): Not Active; IC50 (MCF7 [29]): > 50 µM; Drug uptake (U2OS [38]): Not Active; Drug uptake (C2C12 [39]): Not Active
F[B-]1(F)n2cccc2C=C2C=CC=[N+]21,> 50 µM,> 50 µM,1.5 µM,5.6 µM,> 50 µM,> 50 µM,> 50 µM,> 50 µM,> 50 µM,> 50 µM,> 50 µM,> 50 µM,> 50 µM,> 50 µM,3.1 µM,> 50 µM,> 50 µM,> 50 µM,> 50 µM,> 50 µM,Activity (Rattus norvegicus [40]): inactive; Activity (Rattus norvegicus [37]): inactive; IC50 (MCF7 [29]): > 50 µM
C/C=C(/C)C(=O)O[C@@H]1C[C@H]2C(=C1C)[C@@H]1OC(=O)[C@@](C)(O)[C@@]1(O)[C@@H](OC(=O)CCOCCOCCOCCOCCOCCOCCOCCOCCOCCOCCn1cc(COc3ccc(C4=C5C=CC=[N+]5[B-](F)(F)n5cccc54)cc3)nn1)C[C@]2(C)OC(C)=O,> 50 µM,> 50 µM,> 50 µM,> 50 µM,50 µM,> 50 µM,> 50 µM,> 50 µM,> 50 µM,41.1 µM,> 50 µM,> 50 µM,> 50 µM,47.3 µM,> 50 µM,> 50 µM,> 50 µM,> 50 µM,> 50 µM,> 50 µM,Activity [30]: Non-toxic; Activity [31]: Non-toxic; Drug uptake [32]: Not Active; Drug uptake (MCF7 [33]): Not Active; Drug uptake [34]: Not Active; Drug uptake (LNCaP [35]): Not Active; Drug uptake [36]: Not Active; Drug uptake (A549): Not Active; Activity (Rattus norvegicus [37]): Dose-dependent effect; Drug uptake (HeLa): Not Active; IC50 (MCF7 [29]): 48 µM; Drug uptake (U2OS [38]): Not Active; Drug uptake (C2C12 [39]): Not Active
C/C=C(/C)C(=O)O[C@@H]1C[C@H]2C(=C1C)[C@@H]1OC(=O)[C@@](C)(O)[C@@]1(O)[C@@H](OC(=O)CCOCCOCCOCCOCCn1cc(COCCOCCOCCOCCNC(=O)CCOCCOCCOCCOCCn3cc(COc4ccc(C5=C6C=CC=[N+]6[B-](F)(F)n6cccc65)cc4)nn3)nn1)C[C@]2(C)OC(C)=O,> 50 µM,> 50 µM,> 50 µM,> 50 µM,> 50 µM,> 50 µM,> 50 µM,> 50 µM,> 50 µM,> 50 µM,> 50 µM,> 50 µM,> 50 µM,> 50 µM,> 50 µM,> 50 µM,> 50 µM,> 50 µM,> 50 µM,> 50 µM,Activity [30]: Non-toxic; Activity [31]: Non-toxic; Drug uptake [32]: Not Active; Drug uptake (MCF7 [33]): Not Active; Drug uptake [34]: Not Active; Drug uptake (LNCaP [35]): Not Active; Drug uptake [36]: Not Active; Drug uptake (A549): Not Active; Activity (Rattus norvegicus [37]): Dose-dependent effect; Drug uptake (HeLa): Not Active; IC50 (MCF7 [29]): > 50 µM; Drug uptake (U2OS [38]): Not Active; Drug uptake (C2C12 [39]): Not Active
